Measurements reported in publication PMC10756989 (Heliyon, 2023).

Tests used:
[1] = DPPH radical mopping capacity; conditions: DPPH 300 μM in methanol, 30 min, 516 nm
Method in brief: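 Test compound or Trolox reference (63–500 μg/mL) mixed with DPPH in methanol and kept in the dark at ambient temperature. Absorbance is read against a control without sample or Trolox.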

pancreatic α-amylase = molecular target: T1, pancreatic α-amylase (Homo sapiens, UniProt P04746); assay: α-amylase enzyme inhibitory activity; format: biochemical; conditions: for percentage α-amylase inhibition: at 63 μg/mL, Fig. 5
T1 sequence (P04746 16-511): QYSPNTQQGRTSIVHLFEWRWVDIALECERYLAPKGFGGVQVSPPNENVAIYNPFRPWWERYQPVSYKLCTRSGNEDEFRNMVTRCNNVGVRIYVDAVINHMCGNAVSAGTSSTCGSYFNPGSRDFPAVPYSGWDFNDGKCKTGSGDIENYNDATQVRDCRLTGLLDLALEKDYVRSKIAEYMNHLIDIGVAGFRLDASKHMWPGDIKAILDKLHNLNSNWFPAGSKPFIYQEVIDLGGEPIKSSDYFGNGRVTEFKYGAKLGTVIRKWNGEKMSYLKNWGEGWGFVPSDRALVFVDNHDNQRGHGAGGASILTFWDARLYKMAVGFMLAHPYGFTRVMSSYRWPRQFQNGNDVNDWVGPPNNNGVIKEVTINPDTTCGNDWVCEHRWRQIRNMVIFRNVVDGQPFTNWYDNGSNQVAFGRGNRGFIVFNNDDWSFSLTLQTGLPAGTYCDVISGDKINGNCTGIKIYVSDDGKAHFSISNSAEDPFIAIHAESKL

Nitric oxide = conditions: for NO IC50: 10 mM sodium nitroprusside, pH 7.4 PBS, 25 °C, 546 nm; for NO scavenging activity: Fig. 12
Method in brief: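 Test compound or Trolox reference at various concentrations, incubated 2 h with sodium nitroprusside in PBS. Griess reagent is added, with a further 5 min at 25 °C. Absorbance is read against a blank without test samples.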

Ferric = conditions: for FRAP IC50: ferric reducing power, 63–500 μg/mL, 700 nm; for Fe^3+ reducing power: at 500 μg/mL, Fig. 14
Method in brief: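 Potassium ferricyanide reduction: test compound or Trolox (63–500 μg/mL) with 200 mM phosphate buffer and 1 % K3Fe(CN)6, 50 °C, 25 min. Then TCA (0.1 g/mL) is added, the mix is diluted with water, and 0.1 % FeCl3 is added before reading. Reducing capacity is estimated from a gallic acid standard curve.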

yeast α-glucosidase = yeast α-glucosidase (Saccharomyces cerevisiae, UniProt P53341); assay: α-glucosidase enzyme inhibitory activity; format: biochemical; conditions: for α-glucosidase percentage inhibition: at 250 μg/mL
Sequence of yeast α-glucosidase (P53341 whole entry): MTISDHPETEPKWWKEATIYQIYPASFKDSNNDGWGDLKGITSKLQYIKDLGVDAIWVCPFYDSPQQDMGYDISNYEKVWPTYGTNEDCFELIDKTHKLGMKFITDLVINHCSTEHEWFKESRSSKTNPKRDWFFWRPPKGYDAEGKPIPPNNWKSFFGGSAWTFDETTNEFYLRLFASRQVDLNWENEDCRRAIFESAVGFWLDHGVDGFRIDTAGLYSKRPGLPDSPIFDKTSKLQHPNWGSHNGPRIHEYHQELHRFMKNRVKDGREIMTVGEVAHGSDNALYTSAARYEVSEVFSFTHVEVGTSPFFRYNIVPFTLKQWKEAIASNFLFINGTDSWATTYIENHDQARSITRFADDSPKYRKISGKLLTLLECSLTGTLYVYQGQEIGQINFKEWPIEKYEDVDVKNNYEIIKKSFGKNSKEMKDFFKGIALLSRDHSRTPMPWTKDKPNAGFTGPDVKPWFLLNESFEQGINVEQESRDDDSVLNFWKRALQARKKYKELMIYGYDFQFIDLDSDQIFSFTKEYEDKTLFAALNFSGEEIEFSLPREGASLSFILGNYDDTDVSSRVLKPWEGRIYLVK

Structure (SMILES) | DPPH IC50 [1] | percentage α-amylase inhibition (pancreatic α-amylase) | NO IC50 (Nitric oxide; listed as Acarbose (Standard)) | FRAP IC50 (Ferric) | α-glucosidase inhibitory effect (yeast α-glucosidase; at 63–125 μg/mL, among the synthesised samples, Fig. 6) | IC50 (pancreatic α-amylase) [µM] | NO IC50 (Nitric oxide) | IC50 (yeast α-glucosidase) [µM] | α-glucosidase inhibitory activity (yeast α-glucosidase; at 500 μg/mL, compared with L1 and acarbose, Fig. 6) | α-glucosidase percentage inhibition (yeast α-glucosidase; Fig. 6) | NO scavenging activity (Nitric oxide; at 63–250 μg/mL, versus other compounds and Trolox) | Fe^3+ reducing power (Ferric) | NO scavenging activity (Nitric oxide; at 500 μg/mL)
C[C@H]1O[C@H](O[C@H]2[C@H](O)[C@@H](O)[C@@H](O[C@H]3[C@H](O)[C@@H](O)C(O)O[C@@H]3CO)O[C@@H]2CO)[C@H](O)[C@@H](O)[C@@H]1N[C@H]1C=C(CO)[C@@H](O)[C@H](O)[C@H]1O (stereo partly shown) [Acarbose, reference compound] | 13,62 μg/mL | indistinguishable | 109,59 μg/mL | 292,51 μg/mL |  |  |  |  |  |  |  |  | 
Cc1c(C)c2c(c(C)c1O)CCC(C)(C(=O)O)O2 (stereo not shown) [Trolox, reference compound] | 13.62 µg/mL |  |  | 292.51 µg/mL |  |  | 109.59 µg/mL |  |  |  |  |  | 

More lines, main results first:

DPPH IC50 [1] | percentage α-amylase inhibition (pancreatic α-amylase) | NO IC50 (Nitric oxide; listed as Acarbose (Standard)) | FRAP IC50 (Ferric) | α-glucosidase inhibitory effect (yeast α-glucosidase; at 63–125 μg/mL, among the synthesised samples, Fig. 6) | IC50 (pancreatic α-amylase) [µM] | NO IC50 (Nitric oxide) | IC50 (yeast α-glucosidase) [µM] | α-glucosidase inhibitory activity (yeast α-glucosidase; at 500 μg/mL, compared with L1 and acarbose, Fig. 6) | Structure (SMILES) | α-glucosidase percentage inhibition (yeast α-glucosidase; Fig. 6) | NO scavenging activity (Nitric oxide; at 63–250 μg/mL, versus other compounds and Trolox) | Fe^3+ reducing power (Ferric) | NO scavenging activity (Nitric oxide; at 500 μg/mL)
25,44 μg/mL | indistinguishable |  | >500 µg/mL | significantly higher inhibitory effect | 215 | 70,91 μg/mL |  |  | Cc1cc(C)c(/N=C/c2ccc3ccccc3c2)c(C)c1 [Compound L1, (E)-N-mesityl-1-(naphthalen-2-yl)methanimine] | did not exhibit statistically significant differences | significantly higher | slightly better abilities | 
35,69 μg/mL | indistinguishable |  | >500 µg/mL |  | > 1930 | 119,68 μg/mL | 568 | significantly greater activity | Cc1cccc(C)c1/N=C/c1ccc2ccccc2c1 [Compound L2, (E)-N-(2,6-dimethylphenyl)-1-(naphthalen-2-yl)methanimine] | did not exhibit statistically significant differences |  | slightly better abilities | lower compared with the other test compounds and standard
67,81 μg/mL |  |  | >500 µg/mL |  | > 1580 | 91,21 μg/mL | 653 |  | CC(C)c1cccc(C(C)C)c1/N=C/c1ccc2ccccc2c1 [Compound L3, (E)-N-(2,6-diisopropylphenyl)-1-(naphthalen-2-yl)methanimine] |  |  |  | 
